This is an account of results in ChEMBL document CHEMBL1147783, “Synthesis and biological activity of novel 4-phenyl-1,8-naphthyridin-2(1H)-on-3-yl ureas: potent acyl-CoA:cholesterol acyltransferase inhibitor with improved aqueous solubility” (Bioorg Med Chem Lett, 2006).

Data set [1] can be described thus: Solubility in phosphate buffer at pH 5.5. The data set is classed as physicochemical. In outline: (§1)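 Solubility was measured at rt in phosphate buffer (5.53% aq citric acid/1.75% aq Na₂HPO₄) adjusted to pH 2.5, 5.5 or 7.4. Dissolved compound was quantified by HPLC.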
A short description of data set [2]: Solubility in phosphate buffer at pH 2.5. The format is physicochemical. In outline:
as §1

Data set [3] deals with T1, Sterol O-acyltransferase 1 (Rattus norvegicus, UniProt O70536).
T1 sequence (O70536 whole entry): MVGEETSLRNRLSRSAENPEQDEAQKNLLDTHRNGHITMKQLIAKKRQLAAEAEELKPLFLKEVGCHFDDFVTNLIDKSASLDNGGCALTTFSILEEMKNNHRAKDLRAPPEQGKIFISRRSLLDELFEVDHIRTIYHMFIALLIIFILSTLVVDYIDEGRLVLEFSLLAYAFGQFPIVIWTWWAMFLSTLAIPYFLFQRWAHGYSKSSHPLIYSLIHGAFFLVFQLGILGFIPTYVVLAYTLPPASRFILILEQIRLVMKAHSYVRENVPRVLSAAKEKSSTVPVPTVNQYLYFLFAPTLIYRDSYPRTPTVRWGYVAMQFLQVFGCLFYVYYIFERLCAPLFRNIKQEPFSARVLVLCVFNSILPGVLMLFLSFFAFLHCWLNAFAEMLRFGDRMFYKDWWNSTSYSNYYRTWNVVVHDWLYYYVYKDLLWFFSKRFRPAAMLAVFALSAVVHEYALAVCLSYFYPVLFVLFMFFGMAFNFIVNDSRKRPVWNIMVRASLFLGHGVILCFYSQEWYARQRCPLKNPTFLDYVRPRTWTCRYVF
Kind of data set: Inhibitory activity against ACAT in rat macrophages.

The nature of data set [4]: Solubility in phosphate buffer at pH 7.4. The format is physicochemical. In outline: as §1
Data set [5] is described as follows: AUC in rabbit administered with 1.0 mg/kg/day for 21 days. The data set is classed as ADME, organism-based, Oryctolagus cuniculus. As to conditions: plasma. In outline:
(§2)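 Rabbits were dosed orally at 1.0 mg/kg/day for 21 days. Blood drug levels gave Cmax and AUC over 0–24 h. Serum total cholesterol was measured under the same regimen and expressed relative to control animals.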

Data set [6] is described as follows: Cmax in mice administered with 30 mg/kg po. As to conditions: mouse, in vivo. The data set is classed as ADME, organism-based. Also noted: dose 30 mg/kg, route oral.
Another data set relates to Oryctolagus cuniculus. As to the kind of experiment: Decrease in serum total cholesterol in rabbit administered with 1.0 mg/kg/day for 21 days compared to control. Details: scale not given: the % may be the effect or the level left. The format is ADME, organism-based. Particulars: in vivo, 504 h. In outline: as §2
Data set [7] can be described thus: Cmax in rabbit administered with 1.0 mg/kg/day for 21 days. The data set is classed as ADME, organism-based, Oryctolagus cuniculus. Details: dose 1 mg/kg/day. Particulars: in vivo. In outline: as §2

In general, solubility refers to how much of the substance goes into solution per volume. As a reminder, the IC50 is the point on the concentration scale where inhibition reaches its midpoint. For `CCCCn1c(=O)c(NC(=O)Nc2c(C(C)C)cccc2C(C)C)c(-c2cccc(OC)c2)c2cccnc21`, the solubility in data set [1], in data set [2] and in data set [4] was below 1 µg/mL in each case. This compound also registered a 50% inhibitory concentration (IC50) in data set [3] of 11 nM.

Turning to `CCCCn1c(=O)c(NC(=O)Nc2c(C(C)C)cc(N)cc2C(C)C)c(-c2cccc(OCCCN3CCCC3)c2)c2cccnc21.Cl.Cl`, the solubility in data set [1] is 200 µg/mL; in data set [2], above 1000 µg/mL; in data set [4], 130 µg/mL. This compound also gave a concentration for half-maximal inhibition (IC50) in data set [3] of 427 nM.

Take `CCCCn1c(=O)c(NC(=O)Nc2c(C(C)C)cc(CN(CC)CC)cc2C(C)C)c(-c2cccc(OC)c2)c2cccnc21.Cl`: the solubility was 1000 µg/mL in data set [1], above 1000 µg/mL in data set [2] and 62 µg/mL in data set [4]. The IC50 in data set [3] turned out to be 680 nM.

On to `CCCCn1c(=O)c(NC(=O)Nc2c(C(C)C)cc(N)cc2C(C)C)c(-c2cccc(OCCCN(CC)CC)c2)c2cccnc21.Cl.Cl`, for which the solubility in data set [1] is 690 µg/mL; in data set [2], above 1000 µg/mL; in data set [4], 640 µg/mL. Moreover, the IC50 in data set [3] stood at 452 nM.

As for `CCCCn1c(=O)c(NC(=O)Nc2c(C(C)C)ccc(N)c2C(C)C)c(-c2cccc(OCCCO)c2)c2cccnc21.Cl`, the values for the solubility in data set [1], in data set [2] and in data set [4] were 19 µg/mL, above 1000 µg/mL and 17 µg/mL, respectively. The midpoint of inhibition in data set [3], the IC50, lay at 43 nM.

Take `CCCCn1c(=O)c(NC(=O)Nc2c(C(C)C)cc(N)cc2C(C)C)c(-c2cccc(OCCO)c2)c2cccnc21.Cl`: the solubility was 32 µg/mL in data set [1], above 1000 µg/mL in data set [2] and 30 µg/mL in data set [4]. Moreover, the IC50 in data set [3] is above 1000 nM.

For the compound `CCCCn1c(=O)c(NC(=O)Nc2c(C(C)C)cc(N)cc2C(C)C)c(-c2cccc(OCCCCO)c2)c2cccnc21.Cl`, the solubility in data set [1] worked out at 7 µg/mL; in data set [2], 680 µg/mL; in data set [4], 5 µg/mL. In data set [3], the midpoint of inhibition, the IC50, lay at 61 nM.

For orientation: AUC means concentration integrated over time. Broadly, the Cmax is the highest concentration seen after dosing. For `CCCCn1c(=O)c(NC(=O)Nc2c(C(C)C)cc(N)cc2C(C)C)c(-c2cccc(OCCCO)c2)c2cccnc21.Cl`, the figures for the solubility in data set [1], in data set [2] and in data set [4] were 14 µg/mL, above 1000 µg/mL and 10 µg/mL, respectively. For the same compound, the AUC at 504 h in data set [5] was 39.8 ng·h/mL. The IC50 in data set [3] turned out to be 21 nM. The figures for the maximum concentration (Cmax) in data set [6] and in data set [7] were 21300 ng/mL and 16 ng/mL, respectively. Moreover, in the data set on Oryctolagus cuniculus, the Activity came out at 53%.

Take `CCCCn1c(=O)c(NC(=O)Nc2c(C(C)C)cc(N)cc2C(C)C)c(-c2cccc(OCCCN3CCCCC3)c2)c2cccnc21.Cl.Cl`: the values for the solubility in data set [1], in data set [2] and in data set [4] were 180 µg/mL, above 1000 µg/mL and 200 µg/mL, respectively. In data set [3], this compound gave an IC50 of 540 nM.

On to `CCCCn1c(=O)c(NC(=O)Nc2c(C(C)C)cc(N)cc2C(C)C)c(-c2cccc(OC)c2)c2cccnc21.Cl`, for which the solubility was 1 µg/mL in data set [1], 22 µg/mL in data set [2] and below 1 µg/mL in data set [4]. The compound further gave an IC50 in data set [3] of 8.3 nM.

Take `CCCCn1c(=O)c(NC(=O)Nc2c(C(C)C)ccc(N)c2C(C)C)c(-c2cccc(OC)c2)c2cccnc21.Cl`: the solubility is 1 µg/mL in data set [1], 700 µg/mL in data set [2] and 1 µg/mL in data set [4]. Half-maximal inhibition in data set [3] (IC50) required 14 nM.

For `CCCCn1c(=O)c(NC(=O)Nc2c(C(C)C)ccnc2C(C)C)c(-c2cccc(OC)c2)c2cccnc21.Cl`, the solubility in data set [1] was 19 µg/mL; in data set [2] it was above 1000 µg/mL; in data set [4], 5 µg/mL. In addition, in data set [3], the IC50 was 5.4 nM.

As for `CCCCn1c(=O)c(NC(=O)Nc2c(C(C)C)cc(CN)cc2C(C)C)c(-c2cccc(OC)c2)c2cccnc21.Cl`, the solubility was determined as 23 µg/mL in data set [1], 220 µg/mL in data set [2] and 36 µg/mL in data set [4]. For the same compound, the IC50 in data set [3] worked out at 382 nM.
